A value given as a limit tells only on which side of the number the result lay.

One data set deals with Histone deacetylase 1 (Homo sapiens, UniProt Q13547). As to the kind of experiment: Inhibition of recombinant human C-terminal FLAG/His-tagged HDAC1 (1 to 482 residues) expressed in Sf9 insect cells using Z-(Ac)Lys-AMC as substrate measured after 90 mins by fluorescence assay. The procedure, abridged: (§1)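 Incubated with inhibitor in DMSO and fluorogenic substrate Z-(Ac)Lys-AMC (126 µM, as added) for 90 min at 37 °C. Stopped with trichostatin A plus trypsin for 30 min at 37 °C; fluorescence read at ex 390/em 460 nm.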
Sequence of Histone deacetylase 1 (Q13547 whole entry, the tested form may be a part): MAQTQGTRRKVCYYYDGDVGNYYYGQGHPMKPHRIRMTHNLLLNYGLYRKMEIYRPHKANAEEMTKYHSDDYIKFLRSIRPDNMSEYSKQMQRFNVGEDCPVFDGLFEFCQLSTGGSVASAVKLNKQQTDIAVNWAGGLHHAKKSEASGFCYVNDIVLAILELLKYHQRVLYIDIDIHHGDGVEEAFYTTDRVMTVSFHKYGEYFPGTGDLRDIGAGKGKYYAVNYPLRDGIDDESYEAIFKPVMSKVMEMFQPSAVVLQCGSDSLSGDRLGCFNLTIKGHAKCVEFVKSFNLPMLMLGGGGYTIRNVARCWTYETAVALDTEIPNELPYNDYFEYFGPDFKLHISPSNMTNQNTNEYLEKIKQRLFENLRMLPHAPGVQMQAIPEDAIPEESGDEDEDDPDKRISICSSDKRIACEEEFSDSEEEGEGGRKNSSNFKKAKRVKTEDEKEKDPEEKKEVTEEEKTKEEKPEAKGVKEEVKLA

The target in data set [1] is T1, Protein deacetylase HDAC6 (Homo sapiens, UniProt Q9UBN7).
T1 sequence (Q9UBN7 whole entry): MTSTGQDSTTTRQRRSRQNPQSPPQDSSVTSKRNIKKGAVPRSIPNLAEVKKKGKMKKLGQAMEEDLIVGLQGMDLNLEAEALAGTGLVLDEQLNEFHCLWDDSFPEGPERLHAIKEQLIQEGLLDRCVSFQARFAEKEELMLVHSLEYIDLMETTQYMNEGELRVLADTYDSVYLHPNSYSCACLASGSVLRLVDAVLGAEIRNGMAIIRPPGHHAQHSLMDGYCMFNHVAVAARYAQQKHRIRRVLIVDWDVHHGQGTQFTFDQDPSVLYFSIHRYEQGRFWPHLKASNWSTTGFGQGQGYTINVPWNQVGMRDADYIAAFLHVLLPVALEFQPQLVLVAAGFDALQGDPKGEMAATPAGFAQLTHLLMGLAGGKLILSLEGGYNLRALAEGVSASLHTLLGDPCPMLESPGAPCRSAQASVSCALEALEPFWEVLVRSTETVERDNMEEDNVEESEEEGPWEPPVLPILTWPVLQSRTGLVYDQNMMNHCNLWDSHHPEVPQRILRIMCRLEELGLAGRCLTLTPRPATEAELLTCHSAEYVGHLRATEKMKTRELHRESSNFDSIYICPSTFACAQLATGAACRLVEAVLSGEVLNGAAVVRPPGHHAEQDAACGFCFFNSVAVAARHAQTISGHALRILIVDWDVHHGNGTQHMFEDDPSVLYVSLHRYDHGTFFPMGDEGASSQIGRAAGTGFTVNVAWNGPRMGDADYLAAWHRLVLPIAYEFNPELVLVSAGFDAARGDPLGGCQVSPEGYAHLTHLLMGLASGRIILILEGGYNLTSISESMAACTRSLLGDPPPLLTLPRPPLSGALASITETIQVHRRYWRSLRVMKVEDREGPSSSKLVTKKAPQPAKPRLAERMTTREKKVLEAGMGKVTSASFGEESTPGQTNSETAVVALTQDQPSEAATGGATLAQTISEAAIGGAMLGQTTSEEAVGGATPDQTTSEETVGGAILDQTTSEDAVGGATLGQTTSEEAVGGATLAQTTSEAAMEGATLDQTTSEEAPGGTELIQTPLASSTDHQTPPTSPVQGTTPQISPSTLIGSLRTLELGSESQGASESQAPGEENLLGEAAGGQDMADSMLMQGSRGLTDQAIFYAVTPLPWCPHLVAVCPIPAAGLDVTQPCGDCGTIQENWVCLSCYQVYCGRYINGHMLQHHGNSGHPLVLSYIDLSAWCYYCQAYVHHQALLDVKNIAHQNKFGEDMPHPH
As to the kind of experiment: Inhibition of recombinant human full length N-terminal GST-tagged HDAC6 expressed in baculovirus infected Sf9 cells using Z-(Ac)Lys-AMC as substrate measured after 90 mins by fluorescence assay.

In a further data set the target is T2, Histone deacetylase 8 (Homo sapiens, UniProt Q9BY41).
T2 sequence (Q9BY41 whole entry): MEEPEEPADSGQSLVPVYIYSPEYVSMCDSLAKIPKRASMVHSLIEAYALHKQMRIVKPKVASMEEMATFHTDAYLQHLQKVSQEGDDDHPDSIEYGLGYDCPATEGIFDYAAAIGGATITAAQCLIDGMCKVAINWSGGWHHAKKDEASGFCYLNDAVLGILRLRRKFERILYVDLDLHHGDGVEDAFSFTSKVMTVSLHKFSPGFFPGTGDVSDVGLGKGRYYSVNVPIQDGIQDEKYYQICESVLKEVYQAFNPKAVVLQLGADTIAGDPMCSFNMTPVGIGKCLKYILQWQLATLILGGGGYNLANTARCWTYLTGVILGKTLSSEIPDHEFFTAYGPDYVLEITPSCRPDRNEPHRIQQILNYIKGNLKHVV
As to the kind of experiment: Inhibition of recombinant human HDAC8 using Fluor-de-Lys as substrate measured after 1 hr by fluorescence assay.

Another data set has as its system NIH3T3. As to the kind of experiment: Cytotoxicity against mouse NIH/3T3 cells assessed as reduction in cell viability after 24 hrs by neutral red uptake assay. It is filed as cell-based. Conditions: NIH3T3, 24 h. The procedure, abridged:
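NIH3T3 fibroblasts seeded at 5 x 10^4 per well and cultured 24 h at 37 °C, 5% CO2. DMSO-solubilized samples added at 8 to 160 µM for 24 h; medium as negative control. Neutral Red medium applied 3 h, dye desorbed in acetic acid/ethanol, absorbance read at 540 nm. Three experiments, six replicates per concentration; viability normalized to % control.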

Data set [2] can be described thus: Mutagenicity in Salmonella typhimurium TA98 at 5 to 230 uM measured after 90 mins in presence of rat liver S9 fraction by Ames test. In kind it is toxicity, subcellular. Conditions: salmonella enterica subsp. enterica serovar typhimurium, s9, 1.5 h, dose 5-230 µM. A general note: The Ames test uses bacterial strains that need an amino acid and regain growth without it when mutated back.

Data set [3] in a line: Mutagenicity in Salmonella typhimurium TA100 at 5 to 230 uM measured after 90 mins in presence of rat liver S9 fraction by Ames test. It is filed as toxicity, subcellular. Conditions: salmonella enterica subsp. enterica serovar typhimurium, s9, 1.5 h, dose 5-230 µM.
Data set [4] is described as follows: Mutagenicity in Salmonella typhimurium TA98 at 5 to 230 uM measured after 90 mins in absence of rat liver S9 fraction by Ames test. In kind it is toxicity. Conditions: salmonella enterica subsp. enterica serovar typhimurium, 1.5 h, dose 5-230 µM.
Data set [5] in a line: Mutagenicity in Salmonella typhimurium TA100 at 5 to 230 uM measured after 90 mins in absence of rat liver S9 fraction by Ames test. It is filed as toxicity. The note with it: salmonella enterica subsp. enterica serovar typhimurium, s9, 1.5 h, dose 5-230 µM.
Data set [6] can be described thus: Solubility of compound in pH 3 buffer at 250 uM measured after 24 hrs by HPLC/UV/DAD method. In kind it is physicochemical. Conditions: pH 3, 24 h. Put shortly:
(§2)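 10 mM DMSO stock diluted to 250 µM (2.5% DMSO) in 50 mM acetic acid, pH 3.0, and shaken 24 h at 25 °C. For solubility, samples filtered, diluted 1:2, quantified by HPLC-UV at 254 nm against a standard. For stability, percent remaining taken as the 24 h peak area over the T0 peak area. Triplicate analyses averaged.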

Data set [7] in a line: Stability of compound in pH 3 buffer assessed as parent compound remaining at 250 uM measured after 24 hrs by HPLC/UV/DAD method. In kind it is physicochemical. The note with it: read-out: Stabilty. The procedure, abridged:
as §2

Data set [8] addresses T3, HDAC1 (histone deacetylase 1) (Homo sapiens, UniProt Q13547). As to the kind of experiment: Inhibition of recombinant human C-terminal FLAG/His-tagged HDAC1 (1 to 482 residues) expressed in Sf9 insect cells at 50 uM using Z-(Ac)Lys-AMC as substrate measured after 90 mins by fluorescence assay relative to control. The note with it: probe Z-(Ac)Lys-AMC. The procedure, abridged: as §1

Data set [9] deals with T3, HDAC1 (histone deacetylase 1). As to the kind of experiment: Inhibition of recombinant human C-terminal FLAG/His-tagged HDAC1 (1 to 482 residues) expressed in Sf9 insect cells at 25 uM using Z-(Ac)Lys-AMC as substrate measured after 90 mins by fluorescence assay relative to control. The note with it: probe Z-(Ac)Lys-AMC. Put shortly: as §1
Data set [10] shares this target. As to the kind of experiment: Inhibition of recombinant human C-terminal FLAG/His-tagged HDAC1 (1 to 482 residues) expressed in Sf9 insect cells at 10 uM using Z-(Ac)Lys-AMC as substrate measured after 90 mins by fluorescence assay relative to control. The note with it: probe Z-(Ac)Lys-AMC. The procedure, abridged: as §1
The target is the same in data set [11]. As to the kind of experiment: Inhibition of recombinant human C-terminal FLAG/His-tagged HDAC1 (1 to 482 residues) expressed in Sf9 insect cells at 1 uM using Z-(Ac)Lys-AMC as substrate measured after 90 mins by fluorescence assay relative to control. Conditions: probe Z-(Ac)Lys-AMC. Put shortly: as §1

T3 sequence (Q13547 whole entry, the tested form may be a part): as the sequence (Q13547 whole entry, the tested form may be a part) above

Regarding `O=C(NO)c1ccc(COc2c(-c3cccnc3)c3ccccc3n(Cc3ccccc3)c2=O)cc1`, the half-inhibitory concentration (IC50) (as a rule, the concentration at which inhibition is half-maximal) was determined as 2500 nM on Histone deacetylase 1 and 25.6 nM in [1].
Consider `Cn1c(=O)c(OCc2ccc(C(=O)NO)cc2)c(C2CCCCC2)c2ccccc21`, for which the IC50 is 3000 nM at Histone deacetylase 1, 33 nM in [1], 1640 nM on Histone deacetylase 8 and 18000 nM in the data set with NIH3T3. The Kapp at Histone deacetylase 8 (human, 1 h) came to 1.93 µM. In addition, the Activity result in [2], in data set [3], in [4] and in data set [5] was “Non-Toxic” each time.
As to `COc1c(-c2ccccc2)c2ccccc2n(Cc2ccc(C(=O)NO)cc2)c1=O`, the results for the IC50 (at Histone deacetylase 1; in data set [1]; in the data set on NIH3T3) were 4500 nM, 61.6 nM and 90000 nM, respectively. In [6], the solubility result is recorded as “Soluble”. Moreover, in data set [7], the remaining at 24 h, 250 µM is above 95%. The Activity result in [2], in [3], in data set [4] and in data set [5] was “Non-Toxic” each time.
As to `O=C(NO)c1ccc(Cn2c(=O)c(OCc3ccccc3)c(-c3ccccc3)c3ccccc32)cc1`, the IC50 at Histone deacetylase 1 came to 5500 nM; in data set [1], 84.5 nM.
Take `O=C(NO)c1ccc(COc2c(-c3ccccc3)c3ccccc3n(C3CCN(Cc4ccccc4)CC3)c2=O)cc1`: the IC50 in data set [1] was determined as 870 nM. In addition, the inhibition (as a rule, the share of the control response that was lost under treatment) at 1.5 h, 50 µM in [8] stood at 79%. The inhibition at 1.5 h, 25 µM in [9] was determined as 67%. Moreover, the inhibition at 1.5 h, 10 µM in [10] came to 46%. In addition, the inhibition at 1.5 h, 1 µM in [11] is below 10%.
For `O=C(NO)c1ccc(COc2c(-c3ccccc3)c3ccccc3n(Cc3ccccc3)c2=O)cc1`, in that order: 176 nM, 97%, 93%, 76% and 17%.
For the molecule `Cn1c(=O)c(OCc2ccc(C(=O)NO)cc2)c(-c2cccnc2)c2ccccc21`, the IC50 on Histone deacetylase 1 was 5010 nM; in data set [1], 46 nM.
As for `O=C(NO)c1ccc(COc2c(-c3ccccc3)c3ccccc3n(Cc3ccncc3)c2=O)cc1`, the concentration for half-maximal inhibition (IC50) came out at 1200 nM on Histone deacetylase 1 and 84.1 nM in data set [1]. Also, in data set [6], the solubility entry was “Soluble”. Further, the remaining at 24 h, 250 µM in [7] was above 95%.
Take `Cn1c(=O)c(OCc2ccc(C(=O)NO)cc2)c(-c2ccccc2)c2ccccc21`: the 50% inhibitory concentration (IC50) in [1] worked out at 519 nM. The inhibition at 1.5 h, 50 µM in data set [8] came to 80%. Further, the inhibition at 1.5 h, 25 µM in data set [9] was 46%. For the same molecule, in [10], the inhibition at 1.5 h, 10 µM was determined as 26%. Also, the inhibition at 1.5 h, 1 µM in data set [11] is below 10%.
`O=C(NO)c1ccc(Cn2c(=O)c(O)c(-c3cccnc3)c3ccccc32)cc1`: in data set [1], the IC50 is 296 nM. Further, in [8], the inhibition at 1.5 h, 50 µM was found to be 96%. In data set [9], the inhibition at 1.5 h, 25 µM was determined as 82%. The inhibition at 1.5 h, 10 µM in data set [10] was found to be 36%. Also, the inhibition at 1.5 h, 1 µM in data set [11] is below 10%.
Take `O=C(NO)c1ccc(Cn2c(=O)c(O)c(-c3ccccc3)c3ccccc32)cc1`: the IC50 on Histone deacetylase 1 was 11000 nM; in data set [1] it was 308 nM.
For the molecule `O=C(NO)c1ccc(COc2c(-c3cccnc3)c3ccccc3n(Cc3ccncc3)c2=O)cc1`, the IC50 on Histone deacetylase 1 worked out at 1700 nM; in data set [1], 45.3 nM.
Turning to `C#CCn1c(=O)c(OCc2ccc(C(=O)NO)cc2)c(-c2ccccc2)c2ccccc21`, the IC50 on Histone deacetylase 1 is 6100 nM; in data set [1], 82.3 nM.

(Values after ChEMBL document CHEMBL4732101, “Novel quinolone-based potent and selective HDAC6 inhibitors: Synthesis, molecular modeling studies and biological investigation” (Eur J Med Chem, 2021).)
